pEC50, pIC50: −log10 of the molar value.
Legend:
[1] = Inhibition of HIV1 gp41 assessed as gp41-six-helix bundle formation after 30 mins by sandwich ELISA; set-up: species or system Human immunodeficiency virus 1; conditions: for pIC50: read-out: IC50
How it was run: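 N36 peptide (2 µM) preincubated with graded compound concentrations at 37 °C for 30 min, then C34 (2 µM) added for another 30 min at 37 °C. Mixture captured on plates coated with anti-6-HB rabbit IgG (10 µg/mL); detected with mAb NC-1, biotinylated anti-mouse IgG, SA-HRP, TMB; A450. Percent inhibition calculated; triplicate.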

[2] = test system: Human immunodeficiency virus 1; experiment: Antiviral activity against HIV1 3B infected in human MT2 cells assessed as inhibition of p24 production after 4 days by ELISA; type: functional, organism-based; conditions: for pEC50: Human immunodeficiency virus 1, 3B, MT2, 96 h, read-out: EC50
[3] = Cytotoxicity against human MT2 cells after 4 days using XTT assay; type: cell-based
How it was run: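 MT-2 cells (5×10^5/mL) mixed with equal volume of graded compound concentrations, 37 °C for 4 days; XTT (1 mg/mL) containing 0.02 µM PMS added, A450 read after 4 h. CC50 calculated by CalcuSyn; triplicate, mean ± SD.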

[4] = Selectivity index, ratio of CC50 for human MT2 cells to EC50 for HIV1 3B; type: toxicity, cell-based; conditions: read-out: Ratio CC50/EC50
How it was run: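 Ratio CC50/EC50, CC50 from XTT cytotoxicity in MT-2 cells over 4 days and EC50 from p24 inhibition in HIV-1 IIIB-infected MT-2 cells at day 4.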

Row | Structure (SMILES) | pIC50 [1] | pEC50 [2] | CC50 at 96 h [3] [µM] | selectivity ratio [4] | IC50 [1] | EC50 ([2]; mt2)
1 | Cc1cc(/C=C2\SC(=S)N(c3ccccc3)C2=O)c(C)n1-c1cccc(-c2nnn[nH]2)c1 | 5.36 | 5.49 | 61 | 19 | – | –
2 | Cc1cc(/C=C2\SC(=S)N(c3ccc(O)cc3)C2=O)c(C)n1-c1cccc(-c2nnn[nH]2)c1 | 4.69 | 4.59 | 45.6 | 1.8 | – | –
3 | CCOC(=O)/C(C#N)=C/c1cc(C)n(-c2cccc(-c3nnn[nH]3)c2)c1C | – | 4.74 | 76.8 | 4.3 | Not Active | –
4 | Cc1cc(/C=C2\SC(=S)N(Cc3ccccc3)C2=O)c(C)n1-c1cccc(-c2nnn[nH]2)c1 | 4.90 | 4.91 | 150 | 12 | – | –
5 | CCOC(=O)C(=Cc1cc(C)n(-c2cccc(-c3nnn[nH]3)c2)c1C)C(=O)OCC | 4.92 | 4.76 | 77.4 | 4.5 | – | –
6 | Cc1cc(/C=C2\SC(=S)N(c3ccc(Br)cc3)C2=O)c(C)n1-c1cccc(-c2nnn[nH]2)c1 | 5.34 | 5.66 | 46.8 | 21 | – | –
7 | Cc1cc(/C=C2\SC(=S)N(c3cccc(O)c3)C2=O)c(C)n1-c1cccc(-c2nnn[nH]2)c1 | 5.11 | 5.20 | 35.6 | 5.7 | – | –
8 | Cc1cc(/C=C2\SC(=S)N(c3cccc(Br)c3)C2=O)c(C)n1-c1cccc(-c2nnn[nH]2)c1 | – | 5.01 | 22.6 | 2.3 | Not Active | –
9 | Cc1cc(/C=C2\NC(=O)N(c3cccc(C(F)(F)F)c3)C2=O)c(C)n1-c1cccc(-c2nnn[nH]2)c1 | 4.38 | 4.31 | 76.5 | 1.6 | – | –
10 | COc1ccc(N2C(=O)N/C(=C\c3cc(C)n(-c4cccc(-c5nnn[nH]5)c4)c3C)C2=O)cc1 | 4.65 | 4.29 | 101 | 2 | – | –
11 | Cc1cc(/C=C2\SC(=S)N(CCc3ccccc3)C2=O)c(C)n1-c1cccc(-c2nnn[nH]2)c1 | 4.55 | 5.39 | 45.7 | 11 | – | –
12 | Cc1cc(/C=C2\SC(=S)N(c3cccc([N+](=O)[O-])c3)C2=O)c(C)n1-c1cccc(-c2nnn[nH]2)c1 | 5.49 | 4.62 | 77 | 3.2 | – | –
13 | O=C(O)c1cc(-n2cccc2)ccc1Cl | 4.23 | – | – | – | – | –
14 | COc1cccc(N2C(=O)/C(=C/c3cc(C)n(-c4cccc(-c5nnn[nH]5)c4)c3C)SC2=S)c1 | 5.51 | 5.22 | 40.6 | 6.8 | – | –
15 | Cc1cc(/C=C2\SC(=S)N(c3ccc(C(F)(F)F)cc3)C2=O)c(C)n1-c1cccc(-c2nnn[nH]2)c1 | 5.57 | 4.88 | 27.1 | 2.1 | – | –
16 | Cc1cc(C=C(C#N)C#N)c(C)n1-c1cccc(-c2nnn[nH]2)c1 | – | – | > 400 | – | Not Active | Not Active
17 | Cc1ccc(C)n1-c1cccc(-c2nnn[nH]2)c1 | 4.59 | – | – | 32 | – | –
18 | Cc1cc(/C=C2\SC(=S)N(c3cccc(C(F)(F)F)c3)C2=O)c(C)n1-c1cccc(-c2nnn[nH]2)c1 | – | 5.17 | 15.8 | 2.3 | Not Active | –
19 | COc1ccc(N2C(=O)/C(=C/c3cc(C)n(-c4cccc(-c5nnn[nH]5)c4)c3C)SC2=S)cc1 | 5.04 | 4.32 | 87 | 1.8 | – | –
20 | Cc1cc(/C=C/[N+](=O)[O-])c(C)n1-c1cccc(-c2nnn[nH]2)c1 | – | 4.53 | 78.8 | 2.7 | Not Active | –

Source: ChEMBL document CHEMBL1914351, “Design, synthesis and biological evaluation of 3-substituted 2,5-dimethyl-N-(3-(1H-tetrazol-5-yl)phenyl)pyrroles as novel potential HIV-1 gp41 inhibitors” (Bioorg Med Chem, 2011)
